Experimental data reported in ChEMBL document CHEMBL1933020, “A novel series of glucagon receptor antagonists with reduced molecular weight and lipophilicity” (Bioorg Med Chem Lett, 2012).
In brackets after ≈: the same amount, converted by molar mass.

Assays:
[1] = Clearance in Wistar-Han rat at 1 mg/kg, iv and 5 mg/kg, po; type: ADME, organism-based; details: in vivo
Procedure, shortened: (§1)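 Wistar-Han rats were dosed at 1 mg/kg i.v. and 5 mg/kg p.o.; pharmacokinetic parameters were derived from the plasma profiles.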

[2] = target: Glucagon-like peptide 1 receptor (Homo sapiens, UniProt P43220); assay: Displacement of [125I]GLP-1 from human GLP1R
Sequence of Glucagon-like peptide 1 receptor (P43220 whole entry): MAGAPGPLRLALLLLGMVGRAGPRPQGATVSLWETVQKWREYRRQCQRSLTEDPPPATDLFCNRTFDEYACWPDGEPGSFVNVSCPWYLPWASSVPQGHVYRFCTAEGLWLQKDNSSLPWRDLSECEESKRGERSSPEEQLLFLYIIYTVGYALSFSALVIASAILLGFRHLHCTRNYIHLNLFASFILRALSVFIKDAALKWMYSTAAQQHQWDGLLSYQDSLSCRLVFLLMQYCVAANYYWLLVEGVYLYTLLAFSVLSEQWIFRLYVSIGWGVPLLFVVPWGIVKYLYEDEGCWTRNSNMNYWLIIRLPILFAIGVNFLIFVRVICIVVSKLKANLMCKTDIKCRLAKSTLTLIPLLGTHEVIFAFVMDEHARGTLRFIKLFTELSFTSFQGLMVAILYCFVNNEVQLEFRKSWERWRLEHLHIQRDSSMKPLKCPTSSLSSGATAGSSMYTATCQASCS
Procedure, shortened: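 Displacement of [125I]GLP-1 from membranes expressing the human GLP-1 receptor.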

[3] = target: T1, Gastric inhibitory polypeptide receptor (Homo sapiens, UniProt P48546); assay: Displacement of [125I]GIP from human GIPR
T1 sequence (P48546 whole entry): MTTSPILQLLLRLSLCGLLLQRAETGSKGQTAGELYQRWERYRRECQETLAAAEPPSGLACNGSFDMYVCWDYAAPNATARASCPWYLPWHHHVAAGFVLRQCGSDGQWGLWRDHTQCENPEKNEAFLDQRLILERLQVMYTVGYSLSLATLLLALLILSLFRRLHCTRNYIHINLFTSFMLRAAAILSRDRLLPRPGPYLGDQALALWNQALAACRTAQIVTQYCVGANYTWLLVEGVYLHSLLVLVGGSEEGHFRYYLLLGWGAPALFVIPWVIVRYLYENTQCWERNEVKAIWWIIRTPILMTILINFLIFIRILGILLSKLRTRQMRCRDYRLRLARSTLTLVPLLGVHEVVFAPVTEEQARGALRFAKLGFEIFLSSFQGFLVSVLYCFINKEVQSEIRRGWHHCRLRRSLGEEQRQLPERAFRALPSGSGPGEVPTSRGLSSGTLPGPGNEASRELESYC

[4] = (§2) Half life in Wistar-Han rat at 1 mg/kg, iv and 5 mg/kg, po; type: ADME, organism-based; details: Wistar-Han, in vivo; procedure, shortened: as §1
[5] = Clearance in dog at 0.5 mg/kg, iv; type: ADME, organism-based, Canis lupus familiaris; set-up: dose 0.5 mg/kg, route intravenous; details: in vivo
Procedure, shortened: (§3)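 Beagle dogs given a single intravenous dose of 0.5 mg/kg; pharmacokinetic parameters were derived from the plasma concentration–time profile.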

[6] = Lipophilicity, log D of the compound in octanol-phosphate buffer at pH 7.4; type: physicochemical
Procedure, shortened: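 Shake-flask partition between octanol and buffer at pH 7.4.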

Glucagon receptor [7] = target: T2, Glucagon receptor (Homo sapiens, UniProt P47871); assay: Displacement of [125I]Glucagon-Cex from human GCGR
T2 sequence (P47871 whole entry): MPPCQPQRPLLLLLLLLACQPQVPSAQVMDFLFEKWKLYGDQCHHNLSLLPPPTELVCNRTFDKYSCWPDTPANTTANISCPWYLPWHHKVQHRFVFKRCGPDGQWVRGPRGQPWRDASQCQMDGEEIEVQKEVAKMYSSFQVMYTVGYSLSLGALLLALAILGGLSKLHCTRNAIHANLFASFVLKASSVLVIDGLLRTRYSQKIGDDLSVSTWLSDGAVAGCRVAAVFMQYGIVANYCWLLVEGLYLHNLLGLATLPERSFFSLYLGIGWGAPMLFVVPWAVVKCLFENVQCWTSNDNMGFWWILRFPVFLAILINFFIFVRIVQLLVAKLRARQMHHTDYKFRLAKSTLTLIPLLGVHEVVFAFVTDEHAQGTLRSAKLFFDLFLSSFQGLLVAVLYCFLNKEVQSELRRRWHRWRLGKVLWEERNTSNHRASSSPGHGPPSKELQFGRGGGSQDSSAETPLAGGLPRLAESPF
Procedure, shortened: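 Displacement of [125I]glucagon-Cex from membranes containing the human glucagon receptor, run with 0.2% BSA. Values are geometric means of n ≥ 2 determinations.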

[8] = Volume of distribution at steady state in dog at 0.5 mg/kg, iv; type: ADME, organism-based, Canis lupus familiaris; set-up: dose 0.5 mg/kg, route intravenous; details: in vivo, read-out: Vdss; procedure, shortened: as §3
[9] = AUC in dog at 0.5 mg/kg, iv; type: ADME, organism-based, Canis lupus familiaris; set-up: dose 0.5 mg/kg, route intravenous; details: plasma; procedure, shortened: as §3
[10] = (§4) Oral bioavailability in Wistar-Han rat at 5 mg/kg; type: ADME, organism-based; details: Wistar-Han, in vivo; procedure, shortened: as §1
[11] = Permeability across low transporter-containing MDCK2 cells; type: ADME, cell-based, Canis lupus familiaris, MDCK-II; details: dog; for permeability: mdck-ii; for Papp: MDCK, read-out: permeability
[12] = Cytotoxicity against human THLE cells after 72 hrs; type: cell-based
Procedure, shortened: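 Transformed human liver epithelial (THLE) cells were exposed to compound for 72 h. Cytotoxicity was read as cellular ATP depletion and reported as the concentration predicted to kill 50% of cells.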

[13] = Apparent intrinsic clearance in rat liver microsomes; type: ADME, Microsome; details: read-out: CLH
[14] = Half life in dog at 0.5 mg/kg, iv; type: ADME, organism-based, Canis lupus familiaris; set-up: dose 0.5 mg/kg, route intravenous; details: in vivo; procedure, shortened: as §3
[15] = Kinetic solubility of the compound at pH 6.5; type: physicochemical; details: buffer; for solubility kinetic: read-out: Kinetic_solubility
[16] = (§5) Volume of distribution at steady state in Wistar-Han rat at 1 mg/kg, iv and 5 mg/kg, po; type: ADME, organism-based; details: Wistar-Han, in vivo, read-out: Vdss; procedure, shortened: as §1
Rattus norvegicus [17] = assay: as §2; type: ADME, organism-based; details: in vivo; procedure, shortened: as §1
Rattus norvegicus [18] = assay: as §4; type: ADME, organism-based; details: in vivo; procedure, shortened: as §1
Rattus norvegicus [19] = assay: as §5; type: ADME, organism-based; details: in vivo; procedure, shortened: as §1
[20] = target: Glucagon receptor (Rattus norvegicus) (UniProt P30082); assay: Antagonist activity at rat GCGR assessed as inhibition of glucagon-induced cAMP production
Rattus norvegicus [21] = assay: Antidiabetic activity in Wistar-Han rat assessed as reduction in glucagon-induced blood glucose excursion at 10 mg/kg, iv after 11 mins; type: functional; set-up: scale not given: the % may be the effect or the level left
Procedure, shortened: (§6)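 Wistar-Han rats received compound or vehicle i.v. at t = 0 (1, 10 or 30 mg/kg), then a 3 µg/kg i.v. glucagon bolus at 15 min. Blood glucose was sampled at 0, 10, 26, 32, 50 and 80 min, and compound plasma levels were measured. n = 6 rats per dose group.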

Rattus norvegicus [22] = assay: Antidiabetic activity in Wistar-Han rat assessed as reduction in glucagon-induced blood glucose excursion at 30 mg/kg, iv after 11 mins; type: functional; set-up: scale not given: the % may be the effect or the level left; procedure, shortened: as §6
Rattus norvegicus [23] = assay: Antidiabetic activity in Wistar-Han rat assessed as reduction in glucagon-induced blood glucose excursion at 1 mg/kg, iv after 11 mins; type: functional; set-up: scale not given: the % may be the effect or the level left; procedure, shortened: as §6
[24] = Plasma concentration in Wistar-Han rat at 10 mg/kg, iv after 11 mins; type: ADME, organism-based; set-up: dose 10 mg/kg, route intravenous; procedure, shortened: as §6
[25] = Plasma concentration in Wistar-Han rat at 1 mg/kg, iv after 11 mins; type: ADME, organism-based; set-up: dose 1 mg/kg, route intravenous; procedure, shortened: as §6
[26] = Plasma concentration in Wistar-Han rat at 30 mg/kg, iv after 11 mins; type: ADME, organism-based; set-up: dose 30 mg/kg, route intravenous; procedure, shortened: as §6
Glucagon receptor [27] = target: T2, Glucagon receptor; assay: Antagonist activity at human GCGR assessed as inhibition of glucagon-induced cAMP accumulation in cell-based assay; type: functional
Procedure, shortened: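 Cell line expressing the human glucagon receptor. Antagonism was measured as inhibition of glucagon-induced cAMP production. […] Values are geometric means of n ≥ 2 determinations.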

Rattus norvegicus [28] = organism: Rattus norvegicus; assay: Antidiabetic activity in Wistar-Han rat assessed as reduction in glucagon-induced blood glucose excursion
[29] = Apparent intrinsic clearance in human liver microsomes; type: ADME, Microsome; details: read-out: CLH
[30] = octanol/phosphate buffer, read-out: logD

Compound | clearance [1] [mL/min/kg] | Ki [2] [nM] | Ki [3] [nM] | half-life [4] [min] | logD ([6]; octanol/water) | Ki (Glucagon receptor [7]) [nM] | bioavailability [10] [%] | permeability [11] [×10⁻⁶ cm/s] | CLint scaled [13] [mL/min/kg] | Kinetic_solubility [15] [µM] | Vd [16] [L/kg] | logD [6, 30] | Papp [11] [×10⁻⁶ cm/s] | solubility kinetic [15] [µM] | further results
CCCC(Oc1cnn(-c2ccc(C(F)(F)F)cc2)c1)c1ccc(C(=O)NCCC(=O)O)cc1 (single isomer, unassigned; (-)) | 48 | 16500 | 939 | 42 | 2.31 | 91 | 11 | 5.87 | < 25 | 77 | 1.17 |  |  |  | clearance [5]: 9.6 mL/min/kg; Vd [8]: 1.04 L/kg; AUC [9]: 828 ng·h/mL; IC50 ([12]; Homo sapiens, THLE, 72 h): 90000 nM; half-life [14]: 138 min
O=C(O)CCNC(=O)c1ccc(C(Nc2cnn(-c3ccc(C(F)(F)F)cc3)c2)C2CCCC2)cc1 (single isomer, unassigned; (+)) [listing 2 of 2 here] |  |  |  |  |  |  |  |  |  |  |  |  |  |  | Kb (Glucagon receptor [27]): 120 nM; Activity (Rattus norvegicus [28]): Dose-dependent effect
CCCC(Oc1cnn(-c2ccc(C(F)(F)F)cc2)c1)c1ccc(C(=O)NCCC(=O)O)cc1 (single isomer, unassigned; (+)) |  | 21800 | 4080 |  |  | 430 |  |  |  |  |  | 2.33 | 7.74 | 53 (≈ 25.2 µg/mL) | 
CCCC(Nc1cnn(-c2ccc(C(F)(F)F)cc2)c1)c1ccc(C(=O)NCCC(=O)O)cc1 (single isomer, unassigned; (-)) |  | 9080 | 1950 |  | 1.77 | 67 |  | 2.76 | < 25 | 500 |  |  |  |  | 
CCCc1c(C(C)C)cc(C(C)C)c(C(C)O)c1-c1ccc(F)cc1 (stereo not drawn) |  |  |  |  |  | 356 |  |  |  |  |  |  |  |  | Kb (Glucagon receptor [27]): 78 nM

Further molecules by falling Ki (Glucagon receptor [7]), results first:

clearance [1] [mL/min/kg] | Ki [2] [nM] | Ki [3] [nM] | half-life [4] [min] | logD ([6]; octanol/water) | Ki (Glucagon receptor [7]) [nM] | bioavailability [10] [%] | permeability [11] [×10⁻⁶ cm/s] | CLint scaled [13] [mL/min/kg] | Kinetic_solubility [15] [µM] | Vd [16] [L/kg] | logD [6, 30] | Papp [11] [×10⁻⁶ cm/s] | solubility kinetic [15] [µM] | Compound | further results
 | 4220 | 3840 |  | 1.76 | 48 |  | 3.8 |  |  |  |  |  |  | O=C(O)CCNC(=O)c1ccc(C(CCC(F)(F)F)Nc2cnn(-c3ccc(C(F)(F)F)cc3)c2)cc1 (single isomer, unassigned; (-)) | 
67 | 10400 |  | 18 |  | 19 | 4 | 8.81 |  |  | 1.13 | 1.73 |  | 550 (≈ 261 µg/mL) | CCCC(Nc1cnn(-c2ccc(C(F)(F)F)cc2)c1)c1ccc(C(=O)NCCC(=O)O)cc1 (single isomer, unassigned; (+)) | CLint scaled [29]: < 8 mL/min/kg
76 | 6620 | 927 |  | 2.29 | 17 |  | 7.54 |  | 310 |  |  |  |  | O=C(O)CCNC(=O)c1ccc(C(Nc2cnn(-c3ccc(C(F)(F)F)cc3)c2)C2CCCC2)cc1 (single isomer, unassigned; (-)) | t1/2 (Rattus norvegicus [17]): 102 min; clearance [5]: 4.6 mL/min/kg; Vd [8]: 0.623 L/kg; AUC [9]: 1870 ng·h/mL; F (Rattus norvegicus [18]): 6%; IC50 ([12]; Homo sapiens, THLE, 72 h): 166000 nM; half-life [14]: 108 min; Vdss (Rattus norvegicus [19]): 2.83 L/kg
56 | 816 | 300 | 18 |  | 12 | 0.5 |  | < 25 |  | 0.615 | 1.67 | 3.48 | 490 (≈ 259 µg/mL) | O=C(O)CCNC(=O)c1ccc(C(CCC(F)(F)F)Nc2cnn(-c3ccc(C(F)(F)F)cc3)c2)cc1 (single isomer, unassigned; (+)) | CLint scaled [29]: < 8 mL/min/kg
 | 3340 | 152 |  |  | 9 |  |  | < 25 |  |  | 2.27 | 6.34 | 320 (≈ 160 µg/mL) | O=C(O)CCNC(=O)c1ccc(C(Nc2cnn(-c3ccc(C(F)(F)F)cc3)c2)C2CCCC2)cc1 (single isomer, unassigned; (+)) [listing 1 of 2 here] | Kb [20]: 2340 nM; t1/2 (Rattus norvegicus [17]): 24 min; Activity (Rattus norvegicus [21]): 20%; Activity (Rattus norvegicus [22]): 24%; F (Rattus norvegicus [18]): 2%; Activity (Rattus norvegicus [23]): 12%; concentration at 11 min [24]: 2280 ng/mL; IC50 ([12]; thle): 235000 nM; concentration at 11 min [25]: 300 ng/mL; concentration at 11 min [26]: 21000 ng/mL; Vdss (Rattus norvegicus [19]): 1.27 L/kg
